Assay results collected from several papers.
Protocols differ between the studies behind these lines.
Target: Serine/threonine-protein kinase Nek7 (NEK7, Homo sapiens, UniProt Q8TDX7)

Structure (SMILES)	assay	system	conditions	quantity	value
CCN(CC)CCNC(=O)c1c(C)[nH]c(/C=C2\C(=O)Nc3ccc(F)cc32)c1C	enzyme activity, inhibitor	–	0.3 µM	inhibition	-8%
CCN(CC)c1ccc(C2=NNC(=O)CC2C)cc1[N+](=O)[O-] (stereo not shown)	enzyme activity, inhibitor	–	10 µM	remaining activity	107%
Nc1ncnc2occ(-c3ccc(NC(=O)Nc4cc(C(F)(F)F)ccc4F)cc3)c12	cell-free assay, inhibitor	–	20 µM	remaining signal	4%
CC/C(=N\NC(=O)NCc1cccc(O)c1)c1ccc(O)c(C)c1O	enzyme activity, inhibitor	–	0.1 µM	inhibition	6.5%
CN1CC(Oc2cnc(C#N)cc2-c2ccn3nc(NC(=O)C4CC4)cc3c2)C1	enzyme activity, inhibitor	–	1 µM	inhibition	0%
O=C1NC(=O)c2cc(Nc3ccc(F)cc3)c(Nc3ccc(F)cc3)cc21	cell-free assay	–	0.5 µM	remaining signal	103%
CC1(C)NC(=O)c2[nH]c3c(Cl)c(Cl)ccc3c2C1C#N (stereo not shown)	thermal stability, DSF	–	10 µM	ΔTm	-0.4 °C
C[C@@]1(Cc2ccc(C#N)cc2)C(=O)N(c2cc(Cl)cc(Cl)c2)c2ncc(C(=O)NC3(c4nc(C5CCC5)no4)CC3)n21	cell-free assay, competition with immobilised ligand	–	1 µM	remaining binding	100%
CNC(=O)c1cc(Oc2ccc(NC(=O)Nc3ccc(Cl)c(C(F)(F)F)c3)cc2)ccn1	enzyme activity, inhibitor	–	0.3 µM	inhibition	-9%
CCN1CCN(Cc2ccc(NC(=O)c3ccc(C)c(Oc4ccnc5[nH]ccc45)c3)cc2C(F)(F)F)CC1	target engagement in cells, inhibitor, chemoproteomics	A-375	5 µM	inhibition	0.277%
CC(C)(O)[C@H]1CC[C@H](Nc2ccc3ncc(-c4cccc(C(F)(F)F)c4)n3n2)CC1	enzyme activity, inhibitor	–	1 µM	remaining activity	93.6%
O=C1NC(c2ccccn2)Sc2ccccc21 (stereo not shown)	cell-free assay, competition with immobilised ligand	–	1 µM	remaining binding	68%
Cn1c2c(c3ccc(Cl)c(Cl)c31)C(C#N)C1(CCN(C(=O)OC(C)(C)C)CC1)NC2=O (racemic)	thermal stability, DSF	–	10 µM	ΔTm	0 °C
O=C(Nc1cnn(-c2csc(C(=O)NC3COC3)c2)c1)Nc1c(F)cccc1Cl	enzyme activity, inhibitor	–	5 µM	remaining activity	88.1%
COc1cccc2c(NCc3ccccc3)nc(-n3c(N)nc4ccccc43)nc12	target engagement in cells, inhibitor, chemoproteomics	–	20 mM	inhibition	-1%
CCN1CCC2(CC1)NC(=O)c1c(c3ccc(Cl)c(Cl)c3n1C)C2C#N (racemic)	thermal stability, DSF	–	10 µM	ΔTm	-0.2 °C

Structure (SMILES)	assay	system	conditions	quantity	value
CCCOc1ccc(OC)c(F)c1C(=O)c1ccc(C(=O)N[C@@H]2CNC[C@H]2NC(=O)c2ccc3[nH]ncc3c2)cc1	enzyme activity, inhibitor	–	10 µM	remaining activity	96%
Clc1ccc(Nc2nnc(Cc3ccncc3)c3ccccc23)cc1	cell-free assay	–	0.5 µM	remaining signal	96.8%
Cc1ccc(Nc2nccc(N(C)c3ccc4c(C)n(C)nc4c3)n2)cc1S(N)(=O)=O	enzyme activity, inhibitor	–	10 µM	inhibition	-6%
O=c1nc(-c2ccccn2)sc2ccccc12	binding, competition with immobilised ligand	–	1 µM	remaining binding	75%
Cc1sc(C(=O)NC2COC2)cc1-n1cc(NC(=O)Nc2c(F)cccc2Cl)cn1	enzyme activity, inhibitor	–	10 µM	remaining activity	100%
CO[C@@H](C)c1c(Nc2ccc([C@@H](N(C)C(=O)C3CCS(=O)(=O)CC3)C(F)(F)F)cc2)cnc2cc(Cl)nn12	cell-free assay, competition with immobilised ligand	–	1 µM	remaining binding	91%
Cc1ccc(C(=O)Nc2ccc(CN3CCN(C)CC3)c(C(F)(F)F)c2)cc1C#Cc1cnc2cccnn12	enzyme activity, inhibitor	–	23.5 nM	remaining activity	93%
CN1CCN(c2cnc3c(C4CCN(C(=O)c5ccc(OC(F)(F)F)cc5N)CC4)ncnc3c2)CC1	cell-free assay, competition with immobilised ligand	–	1 µM	remaining binding	100%
CCC1(CC)NC(=O)c2c(c3ccc(Cl)c(Cl)c3n2C)C1C#N (stereo not shown)	thermal stability, DSF	–	10 µM	ΔTm	-0.4 °C
CCOC(=O)c1cc2cc(-c3cc(C(=O)NCc4ccc(C(=O)O)cc4)nn3C)ccc2[nH]1	cell-free assay, competition with immobilised ligand	–	0.1 µM	remaining binding	100%
CC(C)(C)c1nc2c(s1)c1nc(N)ncc1c1ccc(NS(=O)(=O)c3c(F)cccc3F)c(F)c12	enzyme activity, inhibitor, radiometric	–	1 µM	remaining activity	27%
Cn1c2c(Cl)c(Cl)ccc2c2cn[nH]c(=O)c21	thermal stability, DSF	–	10 µM	ΔTm	0 °C
N#Cc1ccc(Nc2ccc3[nH]c(=O)[nH]c3c2)c(Cl)c1	cell-free assay, competition with immobilised ligand	–	1 µM	remaining binding	100%
Cn1c2c(c3ccc(Cl)c(Cl)c31)C(C#N)C1(CCOCC1)NC2=O (stereo not shown)	thermal stability, DSF	–	10 µM	ΔTm	-0.5 °C
CCCCN(CCCC)C(=O)CN1C[C@H](c2cc(OC)c3c(c2)OCO3)[C@@H](C(=O)O)[C@@H]1CC(C)(C)CCC	cell-free assay, competition with immobilised ligand	–	1 µM	remaining binding	100%
